ChEMBL document CHEMBL4765370, “Design, synthesis, and biological evaluation of aryl piperazines with potential as antidiabetic agents via the stimulation of glucose uptake and inhibition of NADH:ubiquinone oxidoreductase” (Eur J Med Chem, 2020)

Key:
[1] = AUCinfinity in C57 Black mouse muscle at 10 mg/kg, iv; type: ADME, organism-based, Muscle tissue; design: time infinity, route intravenous, dose 10 mg/kg
How it was run: (§1)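 Male C57BL/6 mice were given a single 10 mg/kg dose either intravenously or orally. The oral and IV solutions were formulated in 10% DMSO, 10% cremaphor and 80% saline. Concentrations in plasma and in the tissues collected were determined after dosing, with n = 3 per route. Values are given as mean ± SEM.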

[2] = AUCall in C57 Black mouse muscle at 10 mg/kg, iv; type: ADME, organism-based, Muscle tissue; design: dose 10 mg/kg; how it was run: as §1
[3] = AUCinfinity in C57 Black mouse liver at 10 mg/kg, iv; type: ADME, organism-based; design: route intravenous, time infinity, dose 10 mg/kg; how it was run: as §1
[4] = Volume of distribution in C57 Black mouse spleen at 10 mg/kg, iv; type: ADME, organism-based
How it was run: (§2)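 Male C57BL/6 mice (n = 3) dosed at 10 mg/kg by IV or oral (PO) route. Dosing solutions were formulated in 10% DMSO, 10% cremaphor and 80% saline. Compound levels were measured in plasma and tissues over time, and values are given as mean ± SEM.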

[5] = Tmax in C57 Black mouse kidney at 10 mg/kg, iv; type: ADME, organism-based; how it was run: as §2
[6] = Half life in mouse hepatocytes at 1 uM up to 120 mins by HPLC-MS/MS analysis; type: ADME, cell-based, Hepatocyte
[7] = Cmax in C57 Black mouse plasma at 10 mg/kg, iv; type: ADME, organism-based; design: route intravenous, dose 10 mg/kg; how it was run: as §1
[8] = AUCinfinity in C57 Black mouse plasma at 10 mg/kg, iv; type: ADME, organism-based; design: route intravenous, time infinity, dose 10 mg/kg; settings: in vivo; how it was run: as §1
[9] = AUClast in C57 Black mouse brain at 10 mg/kg, iv; type: ADME, organism-based; design: time 0 - last, route intravenous, dose 10 mg/kg; how it was run: as §1
CYP1A2 = target: T1, CYP1A2 (Homo sapiens, UniProt P05177); assay: Inhibition of human CYP1A2 using fluorogenic substrate incubated for 60 mins in presence of NADPH by fluorescence assay relative to control; type: ADME; settings: probe fluorogenic substrate
T1 sequence (P05177 whole entry): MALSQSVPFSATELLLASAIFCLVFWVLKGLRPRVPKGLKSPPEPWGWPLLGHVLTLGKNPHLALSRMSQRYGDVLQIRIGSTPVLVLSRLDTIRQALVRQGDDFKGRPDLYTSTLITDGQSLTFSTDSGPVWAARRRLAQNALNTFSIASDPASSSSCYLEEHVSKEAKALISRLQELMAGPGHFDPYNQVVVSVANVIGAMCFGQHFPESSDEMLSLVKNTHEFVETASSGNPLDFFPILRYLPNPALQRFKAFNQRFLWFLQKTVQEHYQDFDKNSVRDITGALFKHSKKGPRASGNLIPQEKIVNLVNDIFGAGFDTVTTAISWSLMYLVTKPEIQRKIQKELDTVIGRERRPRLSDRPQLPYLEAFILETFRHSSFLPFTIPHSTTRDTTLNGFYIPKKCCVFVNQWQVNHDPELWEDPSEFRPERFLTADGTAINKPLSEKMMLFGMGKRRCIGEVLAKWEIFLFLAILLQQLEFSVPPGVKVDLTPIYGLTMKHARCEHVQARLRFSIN
How it was run: (§3)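 Baculosomes each expressing a single cDNA-derived human P450 isozyme were incubated with compound at 10 µM, a fluorogenic substrate and NADPH. Incubation was at 37 °C for at least 60 min before fluorescence was read, n = 3.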

CYP2D6 = CYP2D6 (Homo sapiens, UniProt P10635); assay: Inhibition of human CYP2D6 using fluorogenic substrate incubated for 60 mins in presence of NADPH by fluorescence assay relative to control; type: ADME; settings: probe fluorogenic substrate; how it was run: as §3
Chain of CYP2D6 (P10635 whole entry): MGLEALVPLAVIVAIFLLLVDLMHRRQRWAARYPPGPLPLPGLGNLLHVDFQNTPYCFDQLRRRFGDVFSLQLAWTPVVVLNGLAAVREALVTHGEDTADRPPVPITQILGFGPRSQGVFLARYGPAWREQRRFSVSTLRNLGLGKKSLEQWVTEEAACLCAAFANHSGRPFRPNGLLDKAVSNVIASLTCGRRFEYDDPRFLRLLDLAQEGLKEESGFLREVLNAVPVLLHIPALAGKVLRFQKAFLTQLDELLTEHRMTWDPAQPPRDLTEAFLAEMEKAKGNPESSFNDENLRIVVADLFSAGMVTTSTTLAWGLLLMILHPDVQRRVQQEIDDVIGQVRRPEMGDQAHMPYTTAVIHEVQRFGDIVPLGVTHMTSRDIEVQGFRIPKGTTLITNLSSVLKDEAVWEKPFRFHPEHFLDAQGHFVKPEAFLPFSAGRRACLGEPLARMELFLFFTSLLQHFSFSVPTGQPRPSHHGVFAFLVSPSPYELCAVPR

CYP3A4 = CYP3A4 (Homo sapiens, UniProt P08684); assay: Inhibition of human CYP3A4 using fluorogenic substrate incubated for 60 mins in presence of NADPH by fluorescence assay relative to control; type: ADME; settings: probe fluorogenic substrate; how it was run: as §3
Chain of CYP3A4 (P08684 whole entry): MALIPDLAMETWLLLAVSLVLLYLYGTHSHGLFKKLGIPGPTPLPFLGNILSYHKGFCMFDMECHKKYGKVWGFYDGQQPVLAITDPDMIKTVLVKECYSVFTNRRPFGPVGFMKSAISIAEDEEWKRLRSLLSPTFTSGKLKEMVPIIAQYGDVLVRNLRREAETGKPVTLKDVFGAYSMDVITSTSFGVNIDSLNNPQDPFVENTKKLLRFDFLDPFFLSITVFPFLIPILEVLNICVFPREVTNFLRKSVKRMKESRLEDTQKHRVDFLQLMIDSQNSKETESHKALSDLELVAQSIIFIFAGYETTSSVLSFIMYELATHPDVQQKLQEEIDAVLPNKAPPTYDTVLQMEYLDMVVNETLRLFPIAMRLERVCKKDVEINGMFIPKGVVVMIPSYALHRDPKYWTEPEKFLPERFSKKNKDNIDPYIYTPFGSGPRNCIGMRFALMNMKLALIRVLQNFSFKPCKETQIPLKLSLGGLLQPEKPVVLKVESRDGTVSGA

AUC(0-inf) [1]: 107 ng·h/mL
AUC [2]: 77.3 ng·h/mL
AUC(0-inf) [3]: 531 ng·h/mL
Vd [4]: 3.19 L/kg
Tmax [5]: 1.8 min
half-life at 1 µM [6]: 2.1 h
Cmax [7]: 996 ng/mL
AUC [8]: 244 ng·h/mL
AUC(0-t) [9]: 246 ng·h/mL
inhibition at 1 h (CYP1A2): 53.7%
inhibition at 1 h (CYP2D6): -2.7%
inhibition at 1 h (CYP3A4): 80.2%
Structure (SMILES): O=C(CCCc1cccs1)N1CCN(c2ccc(C(F)(F)F)cc2)CC1
